A selection: hits, their analogues and other compounds. The true share with any hit is near 3.2%.
SMARCA2 act: SMARCA2 function activation, primary screen | MG213 cells, MMTV-luciferase reporter, dexamethasone, overnight | activation, % at 9.1 µM | hit rate 1% among 370,000; in the data active means activation above about 7.8%
DAX1 inh-1: DAX1 (NR0B1) inhibition, primary screen | inhibition, % at 6.8 µM | HEK293T StAR-luciferase reporter, SF-1/DAX-1 repression relief | hit rate 1.1% among 370,000;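 active means inhibition above the mean over all tested compounds plus 3 SD, cut at about 3.6% in these data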;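 further: higher inhibition means more luminescence from relief of DAX-1 repression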
GASC-1 inh: human JMJD2C demethylase inhibition. GST-JMJD2C(1-420) H3K9me3 demethylation, DELFIA europium. hit rate 0.069% among 330,000. AID 2099. inhibition, % at 2.35 µM. Q9H3R0;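 active means more than half of a compound's replicate wells show inhibition beyond 50%, single wells judged on their own value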;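 further: signal counts dimethyl H3K9 product captured on neutravidin plate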
DAX1 inh-2: inhibits human nuclear receptor DAX1; hit rate 0.99% among 340,000; HEK293 Gal4-DAX1 luciferase reporter, luminescence; inhibition, % at 6.75 µM; AID 504766; P51843;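 active means inhibition above the mean over all tested compounds plus 3 SD, cut at about 4.2% in these data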;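 further: inhibition shows as a rise in luminescence from relieved DAX1 repression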
Target sequence (P51843 207-470 limits assumed): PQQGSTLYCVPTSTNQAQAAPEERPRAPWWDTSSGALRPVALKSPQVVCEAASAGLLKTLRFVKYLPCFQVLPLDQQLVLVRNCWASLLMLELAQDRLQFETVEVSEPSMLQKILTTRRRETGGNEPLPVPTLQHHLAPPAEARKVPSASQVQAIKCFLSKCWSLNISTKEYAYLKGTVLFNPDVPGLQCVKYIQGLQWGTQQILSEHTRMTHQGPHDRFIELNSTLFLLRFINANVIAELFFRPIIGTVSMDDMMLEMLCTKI
NR2E3 ag-1: activates human photoreceptor nuclear receptor NR2E3. GST-NR2E3/biotin-RetCOR TR-FRET, 1536-well. hit rate 0.12% among 320,000. inhibition of corepressor binding, % at 4.78 µM. Q9Y5X4;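 active means percent inhibition above the cutoff of mean plus 3 SD of all tested compounds, set per screening campaign, cut at about 20% in these data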
Target sequence (Q9Y5X4 whole entry, looked up): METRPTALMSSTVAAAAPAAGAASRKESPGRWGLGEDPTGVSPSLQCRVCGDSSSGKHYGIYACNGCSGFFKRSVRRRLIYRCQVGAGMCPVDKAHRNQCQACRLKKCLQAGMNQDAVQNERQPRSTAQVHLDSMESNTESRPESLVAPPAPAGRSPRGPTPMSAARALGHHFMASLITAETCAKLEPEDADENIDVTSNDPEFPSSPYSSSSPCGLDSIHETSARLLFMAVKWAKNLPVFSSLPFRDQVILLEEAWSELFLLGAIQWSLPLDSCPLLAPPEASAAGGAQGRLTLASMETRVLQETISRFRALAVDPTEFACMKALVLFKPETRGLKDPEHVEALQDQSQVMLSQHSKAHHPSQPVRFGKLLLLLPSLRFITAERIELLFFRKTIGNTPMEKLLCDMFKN
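Test system: GST-NR2E3 and biotin-RetCOR proteins | Quantity: 1.35 nM GST-tagged NR2E3 final | Medium: Tris pH 7.5 | Also added: 7 nM biotin-RetCOR | Dosing: Compound at 4.8 µM, single dose | Timing: 5 h at 4 °C | Detection: Time-resolved FRET | Read-out basis: Percent inhibition | Benchmarks: Biotin wells as high control, 0.6% DMSO wells as low control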
NR2E3 ag-2: agonists of human NR2E3 nuclear receptor; CHO-S Gal4-NCOR/VP16-NR2E3 two-hybrid, luciferase; inhibition of corepressor binding, % at 3.98 µM; AID 602229; hit rate 0.35% among 360,000; Q9Y5X4;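 active means inhibition above the mean of all tested compounds plus 3 SD, cut at about 70% in these data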;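 further: higher means lower luciferase signal from less NR2E3 corepressor binding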
Hits are given with their value; – = inactive; · = no result given.

SMILES	SMARCA2 act	DAX1 inh-1	GASC-1 inh	DAX1 inh-2	NR2E3 ag-1	NR2E3 ag-2
O=C(NCCc1ccccc1)c1ccc2nccnc2c1	–	4.2	–	–	–	–
O=C(COc1ccccc1[N+](=O)[O-])Nc1ccc(Br)cc1	–	–	–	6.8	–	–
O=C(c1ccc(S(=O)(=O)Nc2ccccc2F)cc1)N1CCCC1	–	–	·	–	·	–
COc1ccc(Nc2nc(N)nc(CSc3nnc(N)s3)n2)cc1	–	–	–	–	–	–
CC(C)CNC(=O)OCc1cn(Cc2ccccc2)nn1	–	–	·	·	·	·
Cc1ccc2nc(-c3ccc(Cl)cc3)c(Cc3ccsc3)n2c1	7.8	–	·	·	·	·
COC(=O)[C@]12C[C@H](CC(=O)N3CCN(C(=O)C4CC4)CC3)C(=O)N(Cc3ccc(Cl)cc3Cl)C1=C[C@H](C(C)(C)C)O[C@@H]2C	–	–	·	·	·	·
COc1ccc2[nH]c3c(=O)n(CCCN4CCOCC4)cnc3c2c1	–	–	–	6.2	–	–
COc1ccc(NC(=O)C2CC2)cc1OC1CCCC1	·	·	–	–	–	–
COc1ccc(-n2c(C)cc(/C=N/Nc3nnc(C)n3N)c2C)cc1	–	–	68	–	–	–
Cn1c2ccc(F)cc2c2ncn(CCN3CCOCC3)c(=O)c21	–	–	–	7.2	–	–
CN(C)c1cccc(O)c1	–	–	–	–	–	–
COC(=O)[C@]12C[C@H](CC(=O)N3CCC(c4ccccc4)CC3)C(=O)N(Cc3ccco3)C1=C[C@H](C(C)C)O[C@@H]2C1CC1	–	–	·	·	·	·
CCn1c(C)csc1=NC(=O)c1ccccc1	–	–	–	–	–	–
CC(=O)c1sc(NC(=O)CCOc2ccccc2)nc1C	–	–	–	–	–	–
Cc1cc(C(=O)CSc2n[nH]c(N)n2)c(C)n1-c1cccc(F)c1	–	–	–	–	–	–
O=S1(=O)CC(O)C(N(CCO)C(=S)Nc2ccccc2)C1 (stereo not drawn)	–	–	–	5.3	–	–
CC(COc1cccc([N+](=O)[O-])c1)CN1CCC(C(O)(c2ccccc2)c2ccccc2)CC1 (stereo not drawn)	–	–	·	·	·	·
CCc1nc2ccc(C(=O)N3CCCC(C(N)=O)C3)cn2c1N(C=O)CC (stereo not drawn)	–	–	·	·	·	–
COc1cccc(NC(=O)CN(C)C(=O)c2cc3c(s2)CCCC3)c1	–	3.7	–	–	–	–
C=CCN=c1sc(C(=O)OC)cc(=O)n1CC=C	–	–	–	–	–	–
CC(=O)c1cccc(NC(=O)c2cc3ccccn3n2)c1	–	3.7	–	–	–	–
O=C(Oc1ccc2c(-c3ccccc3)cc(=O)oc2c1)c1cccs1	–	–	–	4.4	–	–
Cn1c(N2CCOCC2)c(/C=N/O)c2ccccc21	–	–	–	7.5	–	–
COc1ccc(N/C=C/C(=O)c2ccc(C)cc2)c([N+](=O)[O-])c1	–	3.6	–	–	–	–
SMILES	SMARCA2 act	DAX1 inh-1	GASC-1 inh	DAX1 inh-2	NR2E3 ag-1	NR2E3 ag-2
CCOC(=O)[C@@]12CCCC=C1N(CCc1ccc(Cl)cc1)C(=O)[C@H]2CC(=O)N1CCC(c2ccccc2)CC1	–	–	·	·	·	·
COc1cc(-c2nc3ccc(N4CCN(C)CC4)cc3[nH]2)cc(OC)c1OC	–	–	–	–	–	–
COc1ccc(N(C(=O)c2cccc([N+](=O)[O-])c2)S(=O)(=O)c2cccs2)cc1	–	–	–	5.1	–	–
COc1ccc(-c2nn(-c3ccccc3)cc2C(=O)NC(=S)N2CCOCC2)cc1OC	–	–	–	–	–	–
Cc1cc(=O)n2[nH]c(-c3ccc(Cl)cc3)cc2n1	7.8	–	–	–	–	–
Cc1cc2nc(CSc3ccc(Cl)cc3)cc(=O)n2[nH]1	–	–	–	11.0	–	–
Cc1ccc(CNS(=O)(=O)c2ccc3c(c2)CCN3C(=O)C2CCC2)cc1	–	–	–	–	–	–
CCC(/C=N/NC(=O)c1ccccc1F)CC	–	–	–	5.3	–	–
CCc1ccccc1NC(=O)CSc1nc2cc(C(=O)NCC3CCCO3)ccc2c(=O)n1CC1CCCO1 (stereo not drawn)	–	–	·	–	·	–
O=C(CSc1nnc(-c2ccccn2)n1-c1ccccc1)c1ccc(F)cc1	–	–	·	·	·	·
CCOC(=O)CC[C@@H]1CC[C@]2(CCCN(Cc3nccn3C)C2)O1	–	–	·	·	·	·
O=C(NC1CCCCN(Cc2ccc(Cl)cc2)C1=O)c1c(F)cccc1F (stereo not drawn)	–	–	·	·	·	·
CC(C)(C)C(=O)Nc1cc(S(=O)(=O)Nc2ccc(Cl)cc2)ccc1O	–	–	–	4.3	–	–
CCOc1ccc(C2N(c3ccc(OC)cc3)C(=O)C3CCCN32)cc1OC (stereo not drawn)	–	–	–	4.8	–	–
NC(=O)c1c(NC(=O)c2ccccc2)sc2c1CCC2	–	–	–	4.5	–	–
Cc1cc(COc2ccccc2OCc2cc(C)no2)on1	–	–	·	–	–	–
Cc1n[nH]c(C)c1S(=O)(=O)NCCc1ccccc1F	–	–	·	·	·	·
Cc1ccc(OCCC(=O)OCC(=O)Nc2ccc(C)c(S(=O)(=O)N3CCOCC3)c2)cc1	–	3.7	·	–	·	–
O=S(=O)(Nc1ccccc1)c1ccc(-c2cnc(C3CC3)o2)cc1	–	–	–	–	–	–
CN=CC1=C(O)C(C(=O)OC)C(C)(C)CC1=O (stereo not drawn)	–	–	–	4.3	–	–
Cc1cc(N2CCN(C)CC2)nc2ccc(NC(=S)NCCCN3CCc4ccccc4C3)cc12	–	–	–	–	–	–
CC(=O)c1c(C)[nH]c(C(=O)CN2C(=O)NC3(CCCCC3)C2=O)c1C	–	4.1	·	–	·	–
Cc1cccc(C2N=C(N)Nc3nc4ccccc4n32)c1 (stereo not drawn)	–	–	–	4.8	–	–
CCOc1ccc(C2N(c3cc(Cl)ccc3OC)C(=O)C3CCCN32)cc1OC (stereo not drawn)	–	–	–	5.4	–	–
CCNC(=S)NNC(=O)CSc1nnc(SCc2cccc3ccccc23)s1	–	–	·	·	·	·
COc1ccc(C(=O)c2nccc3cc(OC)c(OC)cc23)cc1OC	·	·	–	–	20	–
Cc1c(C(=O)Nc2ccncc2)oc2ccccc12	–	–	–	–	–	–
COc1ccc(-c2nnc(SCC(=O)Nc3ccc(S(=O)(=O)Nc4nccs4)cc3)n2-c2ccc(OC)cc2)cc1	–	–	·	·	·	·
CCN(C[C@H]1N[C@@](C)(C(=O)OC)[C@H]2C(=O)N(C)C(=O)[C@@H]12)C(=O)Nc1ccccc1	–	–	54.5	–	·	–
Cc1ccc(C(=O)Cn2nnc3ccccc32)cc1	–	–	–	–	–	–

Source: PubChem (several laboratories)
